Bioassay records from PubChem.
DNMT1 inh: human DNMT1 methyltransferase inhibitors, primary screen, biochemical, molecular beacon, fluorescence, HinP1I cleavage, uHTS | inhibition (reported as % activation of signal), % at 10 µM | hit rate 0.83% among 360,000; in the data active means inhibition above about 50%
SKN-1 inh: suppressors of acrylamide-induced Pgst-4::GFP reporter in worms, primary screen, SKN-1 inhibitor project, whole organism, uHTS, GFP/RFP fluorescence ratio, strain VP596; C. elegans VP596 Pgst-4::GFP/RFP ratio, 24 h; hit rate 0.49% among 360,000; inhibition, % at 21.8 µM;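 active means interference check ratio from 0.5 to 1.5 plus GFP to RFP signal ratio inhibition reaching or exceeding a fixed threshold, cut at about 30% in these data, passing the limit was not always enough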
MT1-MMP act inh: blockers of MT1-MMP proenzyme processing, primary screen, HT1080 RFP-PRO-GFP cells, GFP/RFP fluorescence; Matrix metalloproteinase-14 (Homo sapiens), P50281; GFP/RFP ratio fluorescence, overnight; percent of plate control window, DMSO zero; GFP/RFP ratio change, % at 20 µM; hit rate 0.061% among 360,000; AID 651647, 2012;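 active means GFP/RFP ratio change of at least 30% with cell ATP level not reduced by more than half and red fluorescence within 50% of control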
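Compound: 20 µM single dose, 1% DMSO / System: HT1080 RFP-PRO-GFP cells / Controls: DMSO and RFP-L50D-GFP cell wells / Read-out basis: GFP/RFP fluorescence ratio / Schedule: overnight compound exposure at 37 °C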
CSN deneddyl inh: inhibitors of CSN-mediated cullin deneddylation, primary screen, biochemical, fluorescence polarization, uHTS; COP9 signalosome complex subunit 5 (Homo sapiens), Q92905; Purified CSN, SCF-Nedd8-OG deneddylation; inhibition, % at 12.5 µM; hit rate 0.38% among 360,000;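 active means pattern-corrected inhibition above about 35%, with an unprinted fluorescence ratio check between 0.5 and 1.5, limit read from the data, passing the limit was not always enough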;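 further: 0% = enzyme with substrate and 100% = substrate without enzyme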
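Detection – fluorescence polarization · System – HEK293T-derived human Csn5 enzyme · Controls – substrate-only high control, full reaction low control · Timing – 90 min, room temperature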
SUMO1-SIM PPI: modulators of SUMO1 protein-protein interactions, primary screen, biochemical, uHTS; Small ubiquitin-related modifier 1 (Homo sapiens), P63165; SUMO1 binding to a labelled peptide, TR-FRET, 1 h; inhibition, % at 20 µM; hit rate 0.33% among 360,000; AID 602429, 2012; in the data active means inhibition above about 37%
Target sequence (P63165 whole entry, looked up): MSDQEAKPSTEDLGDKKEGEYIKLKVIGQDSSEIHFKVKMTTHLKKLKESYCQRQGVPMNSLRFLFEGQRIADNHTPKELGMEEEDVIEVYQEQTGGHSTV
Rpn11 inh: Rpn11 (PSMD14) deubiquitinase inhibitors, primary screen, biochemical, fluorescence polarization, uHTS. 26S proteasome non-ATPase regulatory subunit 14 (Homo sapiens), O00487. inhibition, % at 20 µM. hit rate 0.59% among 360,000. human 26S proteasome, Ub4-pepOG fluorescence polarization; 20S core pre-blocked with epoxomicin;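 active means inhibition at 20 µM, scaled to each plate's controls, above about 33%, limit read from the data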
Target sequence (O00487 whole entry, looked up): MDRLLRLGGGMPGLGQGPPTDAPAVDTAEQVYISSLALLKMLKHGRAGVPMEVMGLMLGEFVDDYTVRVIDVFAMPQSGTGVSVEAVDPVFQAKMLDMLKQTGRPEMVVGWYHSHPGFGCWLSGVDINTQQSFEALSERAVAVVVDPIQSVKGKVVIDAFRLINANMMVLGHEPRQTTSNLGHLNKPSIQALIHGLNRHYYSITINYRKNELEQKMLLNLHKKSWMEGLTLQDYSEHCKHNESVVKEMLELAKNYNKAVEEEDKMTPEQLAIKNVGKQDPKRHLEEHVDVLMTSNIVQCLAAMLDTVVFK
DNMT1 interf DR: spectral interference with molecular beacon fluorescence, dose response, artefact control for DNMT1 inhibitor project, biochemical, fluorescent molecular beacon; shares compounds with DNMT1 inh; spectral interference counter-screen; IC50, µM; 200 tested, under 10 active; call rule not given here
DNMT1 inh conf: DNMT1 methyltransferase inhibitor retest, confirmation, biochemical, molecular beacon, fluorescence, single concentration; shares compounds with DNMT1 inh; DNMT1 molecular beacon HinP1I cleavage; inhibition, % at 10 µM; hit rate 8% among 2,300; AID 602385, 2012;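 active means average inhibition of at least 30% in the single-concentration confirmation test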
DNMT1 interf: shows spectral interference in the DNMT1 beacon assay. activation (fluorescence interference), % at 10 µM. shares compounds with DNMT1 inh. hit rate 1% among 2,300. DNMT1 molecular beacon spectral interference counterscreen, fluorescence 485/520. AID 602387;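 active means activation of at least 30% at 10 µM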;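 further: DNMT1 catalytic domain with a HinP1I cleavage step and a FAM/dabcyl DNA beacon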
The depositor's hits bear a star; . = not tested or not shown. Only some compounds are listed: those with a hit (about 2.3% of all), similar ones and a draw of the others.

SMILES	DNMT1 inh	SKN-1 inh	MT1-MMP act inh	CSN deneddyl inh	SUMO1-SIM PPI	Rpn11 inh	DNMT1 inh conf	DNMT1 interf	others
CCc1nnc(NC(=O)c2cc(-c3ccco3)nc3ccccc23)s1	92*	-1	-9	47	51*	.	23	-1
Cc1cc2c(cc1C)NC(c1cccnc1)C1=C(CC(C)(C)CC1=O)N2 (stereo not drawn)	0	0	-1	-4	-6	-5	.	.
Cc1cc2nc(-c3ccc(NC(=O)C(C)C)cc3)oc2cc1C	63*	11	1	21	-1	0	4	1
COc1ccc2oc(C(=O)Nc3ccc(N4CCOCC4)cc3)c(C)c2c1	51*	12	1	1	2	12	21	2
Cc1ccc(NC(=O)COc2ccc(/C=C3/SC(=Nc4ccccc4)N(Cc4cccnc4)C3=O)cc2)cc1	61*	-13	0	14	-3	27	-1	-8
COc1cccc(C(C)(O)c2nc(-c3cccc(C#N)c3)cs2)c1 (stereo not drawn)	-1	-20	-3	1	6	4	.	.
CCOc1ccc(C(C)=O)cc1N1C(=O)C2C3C=CC(C3)C2C1=O (stereo not drawn)	70*	-21	-6	-1	2	-8	4	1
Cc1cccc(-c2ccc(O)cc2CN2CCN(c3ncc(Cc4ccccc4)cn3)CC2)c1	.	13	-1	0	-2	.	.	.
COCCOC(=O)c1[nH]c2c(c1C)C(=O)CC(c1ccco1)C2 (stereo not drawn)	74*	17	8	31	22	-21	4	-2
COC(=O)c1ccc(COC(=O)C2CCN(S(=O)(=O)c3c(C)cc(C)cc3C)CC2)o1	-2	9	-1	-5	-5	6	.	.
Cc1ccc(F)cc1C(=O)N1CCCC(C)(C(=O)NS(=O)(=O)C2CC2)C1 (stereo not drawn)	6	-3	2	1	-6	-4	.	.
COC(=O)N/N=C/c1ccc(OC(=O)/C=C/c2ccco2)cc1	53*	7	-3	32	-12	-2	3	6
O=C(c1ccc(Cl)cc1)C1CCN(C(=O)c2ccccc2)CC1	89*	12	-1	-2	5	-3	0	3
O=C(NCc1ccccc1)C1C(=O)Nc2ccccc2C(=O)N1c1ccc2c(c1)OCCO2 (stereo not drawn)	.	-4	-5	3	-3	.	.	.
Oc1cccc(/C=N/NC(=S)Nc2cccnc2)c1O	-8	-5	-1	9	-2	3	.	.
Cc1ccc(-c2nnn(CC(=O)Nc3ccc4nn(-c5ccccc5)nc4c3)n2)o1	50*	13	-2	10	10	5	0	0
CCOC(=O)c1[nH]c2c(c1C)C(=O)CC(c1ccco1)C2 (stereo not drawn)	51*	7	16	19	13	-28	7	6
CCc1nc2c(OCc3ccc(Cl)cc3)cccn2c1N(C)C(=O)c1ccc(C)cc1	-7	22	-5	-2	19	10	.	.
COCc1cc(=O)n2[nH]c(-c3ccsc3-n3c(C)ccc3C)cc2n1	68*	13	-9	52	45*	26	2	-1
CCCCn1c(-c2ccc(Cl)c(Cl)c2)nc2cc3[nH]c(=O)c(C(C)C)nc3cc21	53*	7	-5	4	7	16	-1	-3
O=C(CC[C@H]1O[C@@H](n2cnc3c(NC(=O)c4ccccc4)ncnc32)[C@H](O)[C@@H]1O)NCc1nc2ccccc2[nH]1	116*	-1	2	-3	44*	-7	3	4
C=C/C(C)=C/C[C@H]1C(=C)CCC2[C@](C)(C(=O)O)CCC[C@@]21C (stereo partly drawn)	89*	12	1	23	14	1	2	-7
Cc1ccccc1N(C)S(=O)(=O)c1nnc(NC(=O)c2ccco2)s1	54*	13	-2	9	19	-10	3	1
COc1cccc(N(C(=O)Cn2nnc(-c3cccs3)n2)C(C(=O)NC2CCCCC2)c2ccncc2)c1 (stereo not drawn)	68*	16	-2	5	2	-2	0	-2
CCc1ccc(Nc2nnc(SCC(=O)NC(=O)CN3CCCC3=O)s2)cc1	64*	15	-3	8	9	-23	1	0
SMILES	DNMT1 inh	SKN-1 inh	MT1-MMP act inh	CSN deneddyl inh	SUMO1-SIM PPI	Rpn11 inh	DNMT1 inh conf	DNMT1 interf	others
CCC(NC(=O)CCc1c(C)c2cc3c(C)c(C)oc3cc2oc1=O)C(=O)N[C@@H](Cc1ccccc1)C(=O)O (stereo partly drawn)	2	14	4	2	16	1	.	.
O=C1NC[C@H](CCCCN2C[C@H](Cc3ccc(O)cc3)N(CCC3CCCCC3)C(=O)C2=O)N(CCC2CCCCC2)C1=O	.	-3	0	-2	6	.	.	.
Fc1ccccc1-c1csc(-c2cccnc2)n1	0	25	.	3	-7	-2	.	.
CC(=O)NC(c1ccccc1)c1nc(-c2ccc3ccccc3c2)cs1 (stereo not drawn)	-1	0	4	-3	-15	4	.	.
COc1cc(C(=O)Nc2ccc3c(c2)C(=O)c2ccccc2C3=O)cc(OC)c1OC	66*	10	2	-2	2	19	0	-1
CCNC(=O)C1(C)CCN(C(=O)c2ccc(C(F)(F)F)cc2)C1 (stereo not drawn)	0	-7	9	-4	1	11	.	.
COc1ccc(/C=N/NC(=O)c2cccc([N+](=O)[O-])c2)c2ccccc12	51*	6	3	-6	3	7	0	-3
O=c1ccn([C@@H]2O[C@H](CO)[C@@H](O)[C@H]2O)c(=O)[nH]1	81*	-9	5	-6	-2	3	4	5
O=C(C[C@H]1C[C@H](C(=O)N2CCCCC2)[C@@]2(CCc3ccccc3)c3[nH]c4ccc(Cl)cc4c3CCN2C1=O)NCCC1=CCCCC1	61*	-9	-7	4	4	-3	6	1
CN(Cc1ccc(C(C)(C)C)cc1)C(=O)Cc1ccc(S(=O)(=O)N2CCOCC2)s1	71*	-2	2	-2	1	13	3	3
